“And” between values parts separate entries of the source, which are not always exact repeats. Identical values can stand only once. “Also recorded” adds a separate entry of the source.
Experiments:
[1] = test system: patients with myelofibrosis; experiment: Hemoglobin/platelet response and transfusion status; assay type: in vivo, human
Outline: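 Oral test compound was given QD or BID in continuous 28-day cycles. Hematologic response was scored by IWG-MRT criteria on Day 1 of Cycles 2, 3 and 4, then every 3 cycles. Transfusion dependence was defined as ≥6 units packed red cells in any rolling 12-week interval. Patients without transfusion in the 12 weeks before entry were classed transfusion-free at baseline.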

cytokines = experiment: PD: plasma biomarkers; assay type: in vivo, human
Outline: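 Predose plasma was drawn on Day 1 of Cycles 1–4. Eighty-eight cytokines/proteins were quantified on a multiplexed HumanMAP v2.0 panel. Analysis covered patients with ≥1 dose, a baseline value and ≥1 evaluable post-baseline sample.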

[2] = test system: patients with myelofibrosis; experiment: Bone marrow fibrosis grade; assay type: in vivo, human
Outline: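 Adults with myelofibrosis took the oral test compound once or twice daily in continuous 28-day cycles. Bone marrow biopsies were taken at screening (within 28 days before first dose), on Day 1 of Cycle 4, then every 3 cycles, and read at each site. Fibrosis was graded 0–3 and categorized against baseline as improved ≥1 grade, stable, or worsened ≥1 grade.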

[3] = test system: patients with myelofibrosis; experiment: Splenic response by palpation; assay type: in vivo, human
Outline: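 Spleen size was measured by palpation and response scored by IWG-MRT criteria. Assessments fell on Day 1 of Cycles 2, 3 and 4, then every 3 cycles, during daily oral dosing in continuous 28-day cycles. Analysis covered patients who completed ≥1 cycle and had baseline splenomegaly ≥5 cm.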

JAK2 = conditions: cited from earlier work
[4] = test system: patients with myelofibrosis; experiment: MF-associated symptoms; assay type: in vivo, human
Outline: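 Symptoms were self-rated on the Myelofibrosis Symptom Assessment Form at baseline, on Day 1 of Cycles 2 and 4, then every 3 cycles, during daily oral dosing in 28-day cycles. Evaluable patients had ≥1 cycle treated and a baseline symptom score >2. Each symptom was scored for ≥50% reduction, with a subgroup of patients pretreated with a JAK2 inhibitor.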

Plasma pharmacokinetics = assay type: in vivo, human
Outline: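 Plasma was sampled on Days 1, 8 and 29: predose and ~0.5, 1, 2, 3, 4, 6 and 8 h after oral dosing, plus 24 h on Days 1 and 29. Test compound was measured by LC-MS/MS (LLOQ 1 ng/ml). For BID regimens, AUC0–24 was taken as twice AUC0–12. Analysis covered patients with ≥1 evaluable profile.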

[5] = individual patient with BMF improvement after 3 cycles, 125 mg QD
[6] = individual patients with BMF improvement after 3 cycles, 300 mg QD
[7] = patients without BMF improvement after 3 cycles (n=19)
[8] = 21 patients, doses ⩾300 mg QD, following 4 cycles
[9] = 36 evaluable patients, all cohorts

## C[C@H](Nc1cc(-c2cnn(C)c2)cc(Nc2cnccn2)n1)c1ccc(F)cc1 [NS-018]
[1]; all cohorts
  Hemoglobin IWG-MRT clinical improvement: 4 patients
  Hemoglobin improvement (⩾20 g/l increase): 11 patients
  Platelet IWG-MRT clinical improvement: 1 patients
  Platelet improvement (100% increase): 2 patients
[1]; individual patient with BMF improvement after 3 cycles, 75 mg QD
  Increase in Hb of ⩾20 g/l: ✓ (not CI)
[1]; [5]
  100% increase in Plt count: ✓ (CI)
  Increase in Hb of ⩾20 g/l: ✓ (not CI)
[1]; individual patients with BMF improvement after 3 cycles, 300 mg BID
  Increase in Hb of ⩾20 g/l: ✓ (CI)
[1]; [6]
  100% increase in Plt count: ✓ (not CI)
  Increase in Hb of ⩾20 g/l: ✓ (CI)
[1]; individual patients with BMF improvement after 3 cycles, 400 mg BID
  Increase in Hb of ⩾20 g/l: ✓ (not CI)
[1]; of the 10 patients transfusion dependent at baseline
  Patients achieving transfusion independence: 3 patients
[1]; [7]
  Hemoglobin responses: 2 responses
  Platelet responses: no platelet responses
cytokines; [8]
  B2M, CRP, IL-18, myeloperoxidase and TNFR2 plasma levels: Dose-dependent downregulation
  Erythropoietin, leptin and eotaxin-1 plasma levels: dose-dependent upregulation
cytokines; after 4 weeks of treatment
  Tumor necrosis factor-α and IL-6 levels: unchanged
[2]; after 3 cycles, 30 evaluable patients
  Patients with improvement of ⩾1 BMF grade: 37%
[2]; after Cycle 3, 30 evaluable patients
  Patients with unchanged BMF grade: 53%
[2]; at completion of Cycle 3, 30 evaluable patients
  Patients with BMF worsening: 10%
[2]; individual patient, 75 mg QD
  Duration of BMF grade change: 3 cycles
[2]; individual patient, 125 mg QD
  Duration of BMF grade change: 12 cycles
[2]; individual patient, 250 mg BID
  Duration of BMF grade change: 2 cycles
[2]; individual patient, 400 mg QD
  Duration of BMF grade change: 6 cycles
[2]; individual patients, 300 mg BID
  Duration of BMF grade change: 2 cycles and 1 cycles
[2]; individual patients, 300 mg QD
  Duration of BMF grade change: 3 cycles and 39 cycles and 9 cycles
[2]; individual patients, 400 mg BID
  Duration of BMF grade change: 1 cycles and 12 cycles
[2]; of the 11 improved after 3 cycles
  Patients with BMF improvement maintained for >12 weeks: 5 patients
[2]; of those with unchanged BMF grade after Cycle 3
  Patients achieving BMF improvement from baseline later in the study: 6 patients
[3]; 100 mg BID
  Median (range) cycles to splenic reduction ⩾50%: 7.5 (3–12) cycles
[3]; 200 mg BID
  Median (range) cycles to splenic reduction ⩾50%: 1 cycles
[3]; 200 mg QD
  Median (range) cycles to splenic reduction ⩾50%: 3 cycles
[3]; 250 mg BID
  Median (range) cycles to splenic reduction ⩾50%: 3 cycles
[3]; 300 mg BID
  Median (range) cycles to splenic reduction ⩾50%: 1 cycles
[3]; 300 mg QD
  Median (range) cycles to splenic reduction ⩾50%: 2 (1–8) cycles
[3]; 400 mg BID
  Median (range) cycles to splenic reduction ⩾50%: 1.5 (1–2) cycles
[3]; 400 mg QD
  Median (range) cycles to splenic reduction ⩾50%: 1 cycles
[3]; [9]
  Patients achieving ⩾50% reduction in palpable spleen size: 56%
  Patients with splenic reduction of 100%: 31%
[3]; JAK2^V617F-negative responders
  Patients with 100% splenic reduction: 3 patients
[3]; all cohorts
  Median duration of splenic response (range): 5.5 (1–24) cycles
[3]; all dose cohorts
  Median (range) cycles to splenic reduction ⩾50%: 1 (1–12) cycles
[3]; baseline spleen >10 cm
  Patients achieving ⩾50% reduction in spleen size: 15 patients
[3]; baseline spleen ⩽10 cm
  Patients attaining 100% reduction in spleen size: 5 patients
[3]; evaluable patients with prior JAK2 inhibitor treatment
  Patients achieving ⩾50% reduction in palpable spleen size: 47%
[3]; evaluable patients with the JAK2^V617F mutation
  Patients achieving ⩾50% reduction in palpable spleen size: 50%
[3]; prior JAK2 inhibitor treatment
  Median (range) cycles to splenic reduction ⩾50%: 2 (1–12) cycles
[3]; responders with the JAK2^V617F mutation
  Patients with 100% splenic reduction: 8 patients
JAK2
  Selectivity for JAK2 over JAK1: specificity of this agent for JAK2 over JAK1
JAK2; in vitro kinase assay
  Median inhibitory concentration: subnanomolar range
[4]; all symptoms measured
  Reductions in symptom scores achieved in at least some patients: up to 100%
[4]; by Week 4, all 8 assessed symptoms, total evaluable population
  Mean MF-SAF scores: reductions in mean MF-SAF scores
[4]; patients with previous JAK2 inhibitor treatment
  Mean MF-SAF symptom score: reduction in mean score for all symptoms
Plasma pharmacokinetics; Day 8, postdosing, all dose cohorts, oral
  Time to maximum plasma concentration (Cmax): 1 to 2 h
Plasma pharmacokinetics; based on Cmax on Day 8
  Dose proportionality of systemic exposure: approximately dose proportional
Plasma pharmacokinetics; exposure Days 8 vs 29
  Drug accumulation with multiple dosing: did not accumulate; also recorded: no evidence of drug accumulation
Plasma pharmacokinetics; human, plasma, po
  half-life: 2 to 5 h
